Reference: ChEMBL document CHEMBL1125801, “Fluorinated colchicinoids: antitubulin and cytotoxic properties” (J Med Chem, 1991)
pEC50: −log10 of the molar value.

Assays:
P388 [1] = assay: Cytotoxic activity against P388 mouse lymphocytic leukemia cell line (doxorubicin resistant).; type: functional; conditions: read-out: ED50 (the source's name)
Tubulin (Bos taurus) [2] = target: T1, Tubulin (Bos taurus) (UniProt Q6B856+Q862L2+Q862F3); conditions: at 2 µM
J774 [3] = assay: (§1) Cytotoxic activity against mouse macrophage cell line J7.COL-100.; type: functional; conditions: read-out: ED50 (the source's name)
P388 [4] = assay: Cytotoxic activity against P388 mouse lymphocytic leukemia cell line; type: functional; conditions: read-out: ED50 (the source's name)
J774 [5] = assay: Cytotoxic activity against mouse macrophage cell line J7.VBL-1; type: functional; conditions: read-out: ED50 (the source's name)
[6] = Retention time of the compound.; type: ADME
Tubulin (Bos taurus) [7] = target: T1, Tubulin (Bos taurus); conditions: at 5 µM
Tubulin (Bos taurus) [8] = target: T1, Tubulin (Bos taurus); conditions: at 2 µM; remark: listed apart in the source
[9] = Partition coefficient (logP); type: physicochemical; conditions: octanol/water
Tubulin (Bos taurus) [10] = target: T1, Tubulin (Bos taurus); conditions: at 5 µM; remark: listed apart in the source
J774.2 [11] = assay: Cytotoxic activity against mouse macrophage cell line J774.2; type: functional; conditions: read-out: ED50 (the source's name)
[12] = Retention time of the compound; NT-Not Tested; type: ADME
J774.2 [13] = assay: Cytotoxic activity against mouse macrophage cell line J774.2 after 72 hr; type: functional; conditions: J774.2, 72 h, read-out: ED50 (the source's name)
Summary of the method: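 Mouse macrophage-like J774.2 (wild type) cells were incubated with or without drug for 72 h, before controls reached confluency, in triplicate per concentration.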

J774 [14] = assay: as §1; type: functional; conditions: J774, read-out: ED50
Summary of the method: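 Colchicine-resistant variant of mouse macrophage-like J774.2, kept in 100 μM colchicine. Cells were exposed with or without drug in triplicate per concentration for 72 h, ending before controls reached confluency, and then living cells were counted.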

Compound	pEC50 (P388 [1])	ITP (Tubulin (Bos taurus) [2])	pEC50 (J774 [3])	pEC50 (P388 [4])	pEC50 (J774 [5])	tR [6]	ITP (Tubulin (Bos taurus) [7])	ITP (Tubulin (Bos taurus) [8])	logP [9]	ITP (Tubulin (Bos taurus) [10])	pEC50 (J774.2 [11])	ITP (Tubulin (Bos taurus) [10]; at 100 µM)	tR [12]	pEC50 (J774.2 [13])	pEC50 (J774 [14])
COc1cc2c(c(OC)c1OC)-c1ccc(=N)c(O)cc1C(NC(=O)C(F)(F)F)CC2 (configuration not stated)	7.22	48%	5.35	7.89	5.89	5.7 min	79%	42%	2.32	82%	8.00	–	–	–	–
COc1cc2c(c(OC)c1OC)-c1ccc(=O)c(O)cc1C(NC(=O)C(F)(F)F)CC2 (configuration not stated)	5.22	–	5.31	5.52	4.70	–	–	–	1.82	–	5.52	44%	–	–	–
COc1c(O)cc2c(c1OC)-c1ccc(SC)c(=O)cc1C(NC(C)=O)CC2 (configuration not stated)	–	–	–	–	–	3.8 min	–	–	1.43	–	–	–	–	–	–
COc1cc2c(c(OC)c1OC)-c1ccc(=O)c(OC)cc1C(NC(C)=O)CC2 (configuration not stated)	4.82	–	–	4.82	< 4.30	–	–	–	1	–	5.25	–	3.9 min	–	–
COc1cc2c(c(OC)c1O)-c1ccc(OC)c(=O)cc1C(NC(C)=O)CC2 (configuration not stated)	5.91	–	3.85	7.02	4.20	3 min	–	–	0.48	–	6.52	–	–	–	–
COc1cc2c(c(OC)c1OC)-c1cc/c(=N/CC(F)(F)F)c(O)cc1C(NC(C)=O)CC2 (configuration not stated)	6.05	–	4.30	7.29	4.77	7.4 min	–	–	1.45	–	6.72	–	–	–	–
COc1c(O)cc2c(c1OC)-c1ccc(SC)c(=O)cc1C(NC(=O)C(F)(F)F)CC2 (configuration not stated)	–	–	–	–	–	5.3 min	–	–	2.61	–	–	–	–	–	–
COc1cc2c(c(OC)c1O)-c1ccc(OC)c(=O)cc1C(NC(=O)C(F)(F)F)CC2 (configuration not stated)	6.92	24%	4.98	7.40	5.30	3.8 min	47%	17%	1.67	35%	7.40	–	–	–	–
COc1cc2c(c(OC)c1OC)-c1ccc(=N)c(O)cc1C(NC(C)=O)CC2 (configuration not stated)	6.40	–	4.15	7.89	4.82	4 min	–	–	0.3	–	7.70	–	–	–	–
COc1cc2c(c(OC)c1OC)-c1ccc(OC)c(=O)cc1[C@@H](NC(C)=O)CC2 [COLCHICINE]	6.33	–	3.70	7.92	4.77	3.9 min	–	–	0.6	–	7.22	–	–	–	–
COc1cc2c(c(OC)c1OC)-c1ccc(=O)c(OC)cc1C(NC(=O)C(F)(F)F)CC2 (configuration not stated)	4.89	–	–	5.82	< 4.70	–	–	–	2.08	–	5.41	10%	5.9 min	–	–
COc1cc2c(c(OC)c1OC)-c1cc/c(=N/CC(F)(F)F)c(O)cc1C(NC(=O)C(F)(F)F)CC2 (configuration not stated)	7.05	30%	5.06	7.30	5.54	10.6 min	35%	15%	1.36	45%	–	–	–	6.70	–
COc1cc2c(c(OC)c1OC)-c1ccc(=O)c(O)cc1C(NC(C)=O)CC2 (configuration not stated)	5.00	–	–	5.92	< 4.30	–	–	–	1.2	–	5.51	–	–	–	< 3.00
COc1cc2c(c(OC)c1OC)-c1ccc(OC)c(=O)cc1[C@@H](NC(=O)C(F)(F)F)CC2	7.40	–	4.85	8.40	6.10	5.4 min	–	–	1.72	–	8.00	–	–	–	–
CC/N=c1/ccc2c(cc1O)C(NC(C)=O)CCc1cc(OC)c(OC)c(OC)c1-2 (configuration not stated)	6.49	–	4.82	8.30	5.72	7.5 min	–	–	2.34	–	8.00	–	–	–	–
COc1cc2c(c(OC)c1OC)-c1cc/c(=N/CCF)c(O)cc1C(NC(C)=O)CC2 (configuration not stated)	6.33	–	4.49	7.64	5.32	5.1 min	–	–	1.7	–	6.82	–	–	–	–
